Results published in ChEMBL document CHEMBL1142193, “Dual targeting of GyrB and ParE by a novel aminobenzimidazole class of antibacterial compounds” (2007).
In brackets after ≈: the same amount, converted by molar mass. Activity calls are given as the source filed them. The calls are words filed in the database; no cut-off is given here.

Assays:
[1] = tested on: Streptococcus pneumoniae; experiment: Antibacterial activity against Streptococcus pneumoniae ATCC BAA-255 with ParE T172I mutation after 18 to 20 hrs; format: functional
In short: (§1)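 MICs followed CLSI guidelines. Strains were grown overnight at 35°C on solid medium. Inocula were prepared with a Prompt system. Compounds were serially diluted twofold in 100% DMSO at 200x and diluted 1:200 into medium, for a final 0.5% DMSO. Plates were incubated at 35°C for 18 to 20 h and read visually. A twofold MIC variation was taken as assay error.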

[2] = tested on: Staphylococcus aureus; experiment: Antibacterial activity against Staphylococcus aureus ATCC 29213 without plasmid; format: functional
[3] = tested on: Streptococcus pneumoniae; experiment: Antibacterial activity against Streptococcus pneumoniae ATCC BAA-255 with ParE T172A mutation after 18 to 20 hrs; format: functional; in short: as §1
[4] = tested on: Staphylococcus aureus; experiment: Inhibition of DNA synthesis in Staphylococcus aureus ATCC 29213 assessed as [3H]thymidine incorporation; format: functional
In short: (§2)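 Log-phase cells exposed in duplicate to compound at 5x MIC; labelled-precursor uptake measured over 15 min, stopped with 10% trichloroacetic acid. Incorporation expressed as percent of untreated control (taken as 100%).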

[5] = tested on: Staphylococcus aureus; experiment: Antibacterial activity against Staphylococcus aureus ATCC 29213 with GyrB T173I mutation without plasmid; format: functional
[6] = tested on: Streptococcus pneumoniae; experiment: Antibacterial activity against novobiocin-resistant Streptococcus pneumoniae ATCC BAA-255 with GyrB S127L mutation after 18 to 20 hrs; format: functional; in short: as §1
[7] = tested on: Haemophilus influenzae; experiment: Antibacterial activity against novobiocin-resistant Haemophilus influenzae ATCC 51907 with GyrB R140L mutation after 18 to 20 hrs; format: functional; in short: as §1
[8] = tested on: Staphylococcus aureus; experiment: Antibacterial activity against Staphylococcus aureus ATCC 29213 with GyrB T173N mutation without plasmid; format: functional
[9] = tested on: Enterococcus faecalis; experiment: Antibacterial activity against Enterococcus faecalis ATCC 29212 after 18 to 20 hrs; format: functional; in short: as §1
[10] = tested on: Staphylococcus aureus; experiment: Antibacterial activity against Staphylococcus aureus ATCC 29213 with GyrB T173I mutation after 18 to 20 hrs; format: functional; in short: as §1
[11] = tested on: Staphylococcus aureus; experiment: Antibacterial activity against Staphylococcus aureus ATCC 29213 with GyrB T173N and GrlB T166A mutation after 18 to 20 hrs; format: functional; in short: as §1
[12] = tested on: Enterococcus faecalis; experiment: Antibacterial activity against Enterococcus faecalis ATCC 29212 with GyrB T167A and ParE T169A mutation after 18 to 20 hrs; format: functional; in short: as §1
[13] = tested on: Staphylococcus aureus; experiment: Antibacterial activity against Staphylococcus aureus ATCC 29213 carrying plasmid expressing GyrB T173I mutant; format: functional
[14] = tested on: Escherichia coli; experiment: Reduction in steady-state levels of supercoiled pUC18 in Escherichia coli CAG12184 tolC mutant; format: functional, organism-based
In short: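 Cells carrying pUC18 grown at 37°C in caMHB with 100 µg/ml ampicillin to OD600 0.5, then exposed 1 h at 37°C with shaking to a twofold dilution series spanning the MIC. Plasmid isolated, concentrated, run on 1% TBE-agarose alongside supercoiled markers for 16 h, stained with ethidium bromide.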

[15] = tested on: Staphylococcus aureus; experiment: Inhibition of protein synthesis in Staphylococcus aureus ATCC 29213 assessed as [3H]aminoacid incorporation; format: functional
[16] = tested on: Streptococcus pneumoniae; experiment: Antibacterial activity against Streptococcus pneumoniae ATCC BAA-255 with GyrB T172A and ParE T172A mutation after 18 to 20 hrs; format: functional; in short: as §1
[17] = tested on: Staphylococcus aureus; experiment: Inhibition of RNA synthesis in Staphylococcus aureus ATCC 29213 assessed as [3H]uridine incorporation; format: functional; in short: as §2
[18] = tested on: Staphylococcus aureus; experiment: Antibacterial activity against Staphylococcus aureus ATCC 29213 carrying plasmid expressing wild type GyrB; format: functional
[19] = tested on: Staphylococcus aureus; experiment: Antibacterial activity against Staphylococcus aureus ATCC 29213 carrying plasmid expressing GyrB R144I mutant; format: functional
[20] = tested on: Haemophilus influenzae; experiment: Antibacterial activity against novobiocin-resistant Haemophilus influenzae ATCC 51907 with GyrB R140H mutation after 18 to 20 hrs; format: functional; in short: as §1
[21] = tested on: Haemophilus influenzae; experiment: Antibacterial activity against novobiocin-resistant Haemophilus influenzae ATCC 51907 with GyrB R140C mutation after 18 to 20 hrs; format: functional; in short: as §1
[22] = tested on: Streptococcus pneumoniae; experiment: Antibacterial activity against Streptococcus pneumoniae ATCC BAA-255 after 18 to 20 hrs; format: functional; in short: as §1
[23] = tested on: Haemophilus influenzae; experiment: Antibacterial activity against Haemophilus influenzae ATCC 51907 after 18 to 20 hrs; format: functional; in short: as §1
[24] = tested on: Enterococcus faecalis; experiment: Antibacterial activity against Enterococcus faecalis ATCC 29212 with ParE T169A mutation after 18 to 20 hrs; format: functional; in short: as §1
[25] = tested on: Staphylococcus aureus; experiment: Antibacterial activity against Staphylococcus aureus ATCC 29213 after 18 to 20 hrs; format: functional; in short: as §1
[26] = tested on: Enterococcus faecalis; experiment: Antibacterial activity against Enterococcus faecalis ATCC 29212 with GyrB T167I mutation after 18 to 20 hrs; format: functional; in short: as §1
[27] = tested on: Enterococcus faecalis; experiment: Antibacterial activity against Enterococcus faecalis ATCC 29212 with GyrB T167I and ParE T169A mutation after 18 to 20 hrs; format: functional; in short: as §1
[28] = tested on: Enterococcus faecalis; experiment: Antibacterial activity against Enterococcus faecalis ATCC 29212 with GyrB T167A mutation after 18 to 20 hrs; format: functional; in short: as §1
[29] = tested on: Staphylococcus aureus; experiment: Antibacterial activity against Staphylococcus aureus ATCC 29213 carrying plasmid expressing GyrB T173N mutant; format: functional
[30] = tested on: Staphylococcus aureus; experiment: Antibacterial activity against novobiocin-resistant Staphylococcus aureus ATCC 29213 with GyrB R144I mutation after 18 to 20 hrs; format: functional; in short: as §1
[31] = tested on: Staphylococcus aureus; experiment: Antibacterial activity against Staphylococcus aureus ATCC 29213 with GyrB R144I mutation without plasmid; format: functional
[32] = tested on: Staphylococcus aureus; experiment: Antibacterial activity against Staphylococcus aureus ATCC 29213 with GyrB T173I and GrlB T166A mutation after 18 to 20 hrs; format: functional; in short: as §1
[33] = tested on: Staphylococcus aureus; experiment: Antibacterial activity against Staphylococcus aureus ATCC 29213 with GyrB T173N mutation after 18 to 20 hrs; format: functional; in short: as §1
[34] = tested on: Haemophilus influenzae; experiment: Antibacterial activity against Haemophilus influenzae ATCC 51907 with GyrB T169I mutation after 18 to 20 hrs; format: functional; in short: as §1

| SMILES | MIC [2] [µg/mL] | MIC [3] [µg/mL] | MIC [5] [µg/mL] | MIC [6] [µg/mL] | MIC [7] [µg/mL] | MIC [8] [µg/mL] | MIC [9] [µg/mL] | MIC [10] [µg/mL] | MIC [11] [µg/mL] | MIC [12] [µg/mL] | MIC [13] [µg/mL] | MIC [16] [µg/mL] | MIC [18] [µg/mL] | MIC [19] [µg/mL] | MIC [20] [µg/mL] | MIC [21] [µg/mL] | MIC [23] [µg/mL] | MIC [24] [µg/mL] | MIC [25] [µg/mL] | MIC [26] [µg/mL] | also measured |
| --- | --- | --- | --- | --- | --- | --- | --- | --- | --- | --- | --- | --- | --- | --- | --- | --- | --- | --- | --- | --- | --- |
| CCNC(=O)Nc1nc2cc(-c3cnc(OC)nc3)c(OC)cc2[nH]1 | 2 (≈ 5.84 µM) | 8 (≈ 23.4 µM) | 8 (≈ 23.4 µM) | 0.5 (≈ 1.46 µM) | 4 (≈ 11.7 µM) | 8 (≈ 23.4 µM) | 1 (≈ 2.92 µM) | 16 (≈ 46.7 µM) | > 64 | > 64 | 8 (≈ 23.4 µM) | 64 (≈ 187 µM) | 2 (≈ 5.84 µM) | 2 (≈ 5.84 µM) | 2 (≈ 5.84 µM) | 2 (≈ 5.84 µM) | 4 (≈ 11.7 µM) | 8 (≈ 23.4 µM) | 2 (≈ 5.84 µM) | 1 (≈ 2.92 µM) | MIC [1]: 4 µg/mL (≈ 11.7 µM); Inhibition [4]: 80%; Activity [14]: Dose-dependent effect; Inhibition [15]: 20%; Inhibition [17]: 20%; MIC [22]: 0.5 µg/mL (≈ 1.46 µM); MIC [27]: > 64 µg/mL; MIC [28]: 0.5 µg/mL (≈ 1.46 µM); MIC [29]: 8 µg/mL (≈ 23.4 µM); MIC [30]: 4 µg/mL (≈ 11.7 µM); MIC [31]: 2 µg/mL (≈ 5.84 µM); MIC [32]: > 64 µg/mL; MIC [33]: 16 µg/mL (≈ 46.7 µM); MIC [34]: > 64 µg/mL |
| O=C(O)c1cn(C2CC2)c2cc(N3CCNCC3)c(F)cc2c1=O [CIPROFLOXACIN] | 0.25 (≈ 0.754 µM) | 0.25 (≈ 0.754 µM) | 0.25 (≈ 0.754 µM) | 0.25 (≈ 0.754 µM) | 0.004 (≈ 0.0121 µM) | 0.25 (≈ 0.754 µM) | 1 (≈ 3.02 µM) | 0.25 (≈ 0.754 µM) | 0.25 (≈ 0.754 µM) | 0.5 (≈ 1.51 µM) | 0.25 (≈ 0.754 µM) | 0.25 (≈ 0.754 µM) | 0.25 (≈ 0.754 µM) | 0.25 (≈ 0.754 µM) | 0.004 (≈ 0.0121 µM) | 0.004 (≈ 0.0121 µM) | 0.004 (≈ 0.0121 µM) | 1 (≈ 3.02 µM) | 0.25 (≈ 0.754 µM) | 1 (≈ 3.02 µM) | Activity [4]: Active; Activity [15]: inactive; Activity [17]: inactive; MIC [27]: 0.5 µg/mL (≈ 1.51 µM); MIC [28]: 0.5 µg/mL (≈ 1.51 µM); MIC [29]: 0.25 µg/mL (≈ 0.754 µM); MIC [30]: 0.25 µg/mL (≈ 0.754 µM); MIC [31]: 0.25 µg/mL (≈ 0.754 µM); MIC [32]: 0.25 µg/mL (≈ 0.754 µM); MIC [33]: 0.25 µg/mL (≈ 0.754 µM); MIC [34]: 0.004 µg/mL (≈ 0.0121 µM) |
| CCNC(=O)Nc1nc2cc(-c3cccnc3)cc(-c3ncccc3F)c2[nH]1 | 0.06 (≈ 0.159 µM) | 0.016 (≈ 0.0425 µM) | 0.25 (≈ 0.664 µM) | 0.002 (≈ 0.00531 µM) | 1 (≈ 2.66 µM) | 0.25 (≈ 0.664 µM) | 0.032 (≈ 0.085 µM) | 0.5 (≈ 1.33 µM) | > 8 | 0.5 (≈ 1.33 µM) | 0.13 (≈ 0.345 µM) | 0.25 (≈ 0.664 µM) | 0.06 (≈ 0.159 µM) | 0.06 (≈ 0.159 µM) | 1 (≈ 2.66 µM) | 1 (≈ 2.66 µM) | 1 (≈ 2.66 µM) | 0.064 (≈ 0.17 µM) | 0.03 (≈ 0.0797 µM) | 0.064 (≈ 0.17 µM) | MIC [1]: 0.016 µg/mL (≈ 0.0425 µM); Activity [14]: Dose-dependent effect; MIC [22]: 0.004 µg/mL (≈ 0.0106 µM); MIC [27]: 1 µg/mL (≈ 2.66 µM); MIC [28]: 0.032 µg/mL (≈ 0.085 µM); MIC [29]: 0.25 µg/mL (≈ 0.664 µM); MIC [30]: 0.06 µg/mL (≈ 0.159 µM); MIC [31]: 0.06 µg/mL (≈ 0.159 µM); MIC [32]: 4 µg/mL (≈ 10.6 µM); MIC [33]: 0.5 µg/mL (≈ 1.33 µM); MIC [34]: > 64 µg/mL |
